One data set has as its system S. aureus USA300 (MRSA). Put plainly: MIC against multidrug-resistant strain. The conditions noted are these: Staphylococcus aureus. Type of data set: cell-based. Put shortly: (§1)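 Broth microdilution in non-cation-adjusted Mueller-Hinton broth. Bacteria were subcultured to OD 0.2–0.3 (about 10^8 CFU/mL), then diluted to about 10^5 CFU/mL final. Test compound stock was in DI water. Twofold dilutions gave 512 to 1 µg/mL final. Plates were incubated 18-20 h at 37 °C and read at OD600.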

For the next data set, the system named is S. aureus USA300 (LAC). Put plainly: MIC against multidrug-resistant strain. To be noted: Staphylococcus aureus. The data set is classed as cell-based. Put shortly: as §1
In a further data set the test system is S. aureus BAA39 (MRSA). Put plainly: MIC against multidrug-resistant strain. Type of data set: cell-based. To be noted: Staphylococcus aureus. Put shortly:
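Broth microdilution in non-cation-adjusted Mueller-Hinton broth. Bacteria were subcultured to OD 0.2–0.3 (about 10^8 CFU/mL) and diluted to give about 10^5 CFU/mL in wells. The test compound stock was in DI water, serially diluted twofold to final 512–1 µg/mL. Plates were incubated at 37 °C for 18–20 h and read at OD600.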

For data set [1], the system named is K. pneumoniae KPNR. Put plainly: MIC against multidrug-resistant strain. The data set is classed as cell-based. The conditions noted are these: Klebsiella pneumoniae.
Data set [2] relates to P. aeruginosa PAO1. Put plainly: Resistance frequency determination. Type of data set: cell-based. To be noted: 10× MIC.
Data set [3] deals with P. aeruginosa BAA-2797. Put plainly: Murine systemic. Type of data set: in vivo, balb/c mice. To be noted: P. aeruginosa BAA-2797 peritonitis; single dose 10 mg/kg i.p. at 2 h; n = 6. Put shortly: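 Female BALB/c mice, 7–8 weeks, were infected i.p. with P. aeruginosa BAA-2797 (10^6 CFU/mL) in PBS containing 5% mucin. At 2 h post-infection they received a single i.p. dose of PBS, test compound (10 mg/kg) or imipenem (10 mg/kg), n = 6. Survival was monitored for up to 7 days.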

The subject of data set [4] is P. aeruginosa BAA-2797. Put plainly: Murine neutropenic thigh infection model. To be noted: 2 doses of 15 mg/kg s.c. at 2, 6 h, 26 h. Type of data set: in vivo, balb/c mice. Put shortly:
(§2)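 Infection was intramuscular into the right thigh: P. aeruginosa BAA-2797 at 10^5, K. pneumoniae KPNR at 10^6, or MRSA at 10^5 CFU/mL. PBS, test compound or imipenem was given s.c. at 15 mg/kg at 2 and 6 h (n = 6). Thighs were homogenised at 26 h for CFU.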

Data set [5] concerns K. pneumoniae KPNR. Put plainly: Murine neutropenic thigh infection model. The data set is classed as in vivo, balb/c mice. The conditions noted are these: 2 doses of 15 mg/kg s.c. at 2, 6 h, 26 h. Put shortly: as §2
The test system of data set [6] is P. aeruginosa PAO1. Put plainly: Murine lung infection model. Type of data set: in vivo, balb/c mice. To be noted: 10 mg/kg intranasal at 2, 8, 26 h. An outline of the steps:
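Infection was intranasal with P. aeruginosa PAO1 (10^4 CFU/mL inoculum). PBS, test compound or imipenem was given intranasally at 10 mg/kg at 2, 8 and 26 h post-infection (n = 6). Lungs were homogenised at 38 h for CFU. Survival was followed for up to 7 days.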

For data set [7] the following is noted: conventional antibiotics, literature values; cited from earlier work.
In a further data set the test system is MRSA. Put plainly: Murine neutropenic thigh infection model. Type of data set: in vivo, balb/c mice. The conditions noted are these: 2 doses of 15 mg/kg s.c. at 2, 6 h, 26 h. An outline of the steps: as §2

SMILES strings stand for the structures. Values after ≈ are worked out from the molar mass of the structure shown.

In general, MIC refers to the least concentration at which growth counts as inhibited. A low value points to inhibition by little substance.

In the case of `O=C(O)c1cn(C2CC2)c2cc(N3CCNCC3)c(F)cc2c1=O` [CIP, ciprofloxacin], the MIC in the data set on S. aureus USA300 (MRSA) is under 1 µg/mL; with S. aureus USA300 (LAC), 8 µg/mL (≈ 24.1 µM); against S. aureus BAA39 (MRSA), 4 µg/mL (≈ 12.1 µM).

For the compound `C[C@@H](O)[C@H]1C(=O)N2C(C(=O)O)=C(SCCN=CN)C[C@H]12` [IMP, imipenem], the minimum inhibitory concentration (MIC) in the data set with S. aureus USA300 (MRSA) is under 1 µg/mL; against S. aureus USA300 (LAC) it was under 1 µg/mL; with S. aureus BAA39 (MRSA), under 1 µg/mL; in the data set on K. pneumoniae KPNR [1], 4 µg/mL (≈ 13.4 µM). In addition, in the data set with P. aeruginosa PAO1 [2], the “selection of resistant escape mutants” value is “resistant strains developed”. In addition, the “survival (mice rescued)” value in the data set with P. aeruginosa BAA-2797 [3] is “succumbed to the infection”; with P. aeruginosa PAO1 [6] (P. aeruginosa PAO1 lung infection, n = 6) it was 5 out of 6. In addition, the “CFU reduction in thigh vs PBS (-)” value in the data set on P. aeruginosa BAA-2797 [4] worked out at 0.1 log10; in the data set with K. pneumoniae KPNR [5], 1.4 log10. Moreover, the “reduction of bacterial burden in lung tissues” value in the data set on P. aeruginosa PAO1 [6] (P. aeruginosa PAO1, 38 h) stood at 4.7 log10. The “half-life (T1/2)” value in data set [7] was 12 min.

As to `CN[C@H](CC(C)C)C(=O)N[C@H]1C(=O)N[C@@H](CC(N)=O)C(=O)N[C@H]2C(=O)N[C@H]3C(=O)N[C@H](C(=O)N[C@H](C(=O)O)c4cc(O)cc(O)c4-c4cc3ccc4O)[C@H](O)c3ccc(c(Cl)c3)Oc3cc2cc(c3O[C@@H]2O[C@H](CO)[C@@H](O)[C@H](O)[C@H]2O[C@H]2C[C@](C)(N)[C@H](O)[C@H](C)O2)Oc2ccc(cc2Cl)[C@H]1O` [VAN, vancomycin], the MIC in the data set on S. aureus USA300 (MRSA) is under 1 µg/mL; in the data set with S. aureus USA300 (LAC), under 1 µg/mL; in the data set with S. aureus BAA39 (MRSA), 1 µg/mL (≈ 0.69 µM). Moreover, in the data set with MRSA, the “CFU reduction in thigh vs PBS (-)” value is on record as 2.3 log10.

With `C[C@@H](O)[C@H]1C(=O)N2C(C(=O)O)=C(S[C@@H]3CN[C@H](C(=O)N(C)C)C3)[C@H](C)[C@H]12` [meropenem], the “half-life (T1/2)” value in data set [7] is given as 6 min.

The values above are taken from PMC12594766 (Nature Communications, 2025).
